Results from ChEMBL document CHEMBL2417507, “Synthesis and bioevaluation of some new isoniazid derivatives” (Bioorg Med Chem, 2013).
≈ marks a conversion by molar mass, not a printed value. Calls of active or inactive are those of the source. No cut-off for these calls is given here.

What was measured:
HCT-8 [1] = assay: Cytotoxicity against human HCT8 cells at 25 ug/mL after 24 hrs by trypan blue exclusion assay; type: cell-based; settings: hct-8, 24 h
Outline: (§1)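 HCT8 cells (3 × 10^5 per 3.5-cm well) treated 24 h, then trypsinised, spun and resuspended in PBS. Suspension mixed 1:1 with 0.4% trypan blue for 1 min and viable/non-viable cells counted on a haemocytometer. Each experiment repeated three times.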

HCT-8 [2] = assay: Cell cycle arrest in human HCT8 cells assessed as accumulation at G2/M phase at 12.5 ug/mL after 24 hrs by propidium iodide staining-based flow cytometric analysis (reference value: 13.83%); type: ADME; settings: hct-8, 24 h
HCT-8 [3] = assay: Cell cycle arrest in human HCT8 cells assessed as accumulation at S phase at 12.5 ug/mL after 24 hrs by propidium iodide staining-based flow cytometric analysis (reference value: 39.43%); type: ADME; settings: hct-8, 24 h
HCT-8 [4] = assay: Cell cycle arrest in human HCT8 cells assessed as accumulation at G0/G1 phase at 12.5 ug/mL after 24 hrs by propidium iodide staining-based flow cytometric analysis (reference value: 46.43%); type: ADME; settings: hct-8, 24 h
[5] = Induction of apoptosis in human HCT8 cells assessed as viable cells at 25 ug/mL after 24 hrs by Annexin V-FITC and propidium iodide staining-based flow cytometric analysis (reference value: 87.7%); type: cell-based, HCT-8; settings: read-out: Activity
HCT-8 [6] = assay: Induction of apoptosis in human HCT8 cells assessed as early apoptotic cells at 25 ug/mL after 24 hrs by Annexin V-FITC and propidium iodide staining-based flow cytometric analysis (reference value: 1.57%); type: cell-based; settings: hct-8, 24 h
HCT-8 [7] = assay: Induction of apoptosis in human HCT8 cells assessed as late apoptotic cells at 25 ug/mL after 24 hrs by Annexin V-FITC and propidium iodide staining-based flow cytometric analysis (reference value: 2.97%); type: cell-based; settings: hct-8, 24 h
HCT-8 [8] = assay: Induction of apoptosis in human HCT8 cells assessed as necrotic cells at 25 ug/mL after 24 hrs by Annexin V-FITC and propidium iodide staining-based flow cytometric analysis (reference value: 7.73%); type: cell-based; settings: hct-8, 24 h
Acinetobacter baumannii [9] = assay: Antibacterial activity against Acinetobacter baumannii 247 assessed as growth inhibition at 1 mg/mL after 24 hrs by agar-disk diffusion technique; type: functional, organism-based
Outline: (§2)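 Agar-disk diffusion, adapted: plates seeded with 0.5 McFarland suspension prepared from 24 h cultures; 5 µL of a 1 mg/mL compound solution spotted onto the seeded solid medium; incubated 24 h at 37 °C. Stocks made in DMSO.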

Acinetobacter baumannii [10] = assay: Antibacterial activity against Acinetobacter baumannii 192 assessed as growth inhibition at 1 mg/mL after 24 hrs by agar-disk diffusion technique; type: functional, organism-based; outline: as §2
Acinetobacter baumannii [11] = assay: Antibacterial activity against Acinetobacter baumannii 136 assessed as growth inhibition at 1 mg/mL after 24 hrs by agar-disk diffusion technique; type: functional, organism-based; outline: as §2
Acinetobacter baumannii [12] = assay: Antibacterial activity against Acinetobacter baumannii 135 assessed as growth inhibition at 1 mg/mL after 24 hrs by agar-disk diffusion technique; type: functional, organism-based; outline: as §2
Acinetobacter baumannii [13] = assay: Antibacterial activity against Acinetobacter baumannii 125 assessed as growth inhibition at 1 mg/mL after 24 hrs by agar-disk diffusion technique; type: functional, organism-based; outline: as §2
Acinetobacter baumannii [14] = assay: Antibacterial activity against Acinetobacter baumannii 122 assessed as growth inhibition at 1 mg/mL after 24 hrs by agar-disk diffusion technique; type: functional, organism-based; outline: as §2
Enterococcus faecalis = assay: Antibacterial activity against Enterococcus faecalis 2920 assessed as growth inhibition at 1 mg/mL after 24 hrs by agar-disk diffusion technique; type: functional, organism-based; outline: as §2
Pseudomonas putida = assay: Antibacterial activity against Pseudomonas putida 160 assessed as growth inhibition at 1 mg/mL after 24 hrs by agar-disk diffusion technique; type: functional, organism-based; outline: as §2
Pseudomonas aeruginosa [15] = assay: Antibacterial activity against Pseudomonas aeruginosa 1144 assessed as growth inhibition at 1 mg/mL after 24 hrs by agar-disk diffusion technique; type: functional, organism-based; outline: as §2
Pseudomonas aeruginosa [16] = assay: Antibacterial activity against Pseudomonas aeruginosa 165 assessed as growth inhibition at 1 mg/mL after 24 hrs by agar-disk diffusion technique; type: functional, organism-based; outline: as §2
Pseudomonas aeruginosa [17] = assay: Antibacterial activity against Pseudomonas aeruginosa ATCC 27853 assessed as growth inhibition at 1 mg/mL after 24 hrs by agar-disk diffusion technique; type: functional, organism-based; outline: as §2
Klebsiella pneumoniae = assay: Antibacterial activity against Klebsiella pneumoniae 1756 assessed as growth inhibition at 1 mg/mL after 24 hrs by agar-disk diffusion technique; type: functional, organism-based; outline: as §2
Escherichia coli = assay: Antibacterial activity against Escherichia coli 1777 assessed as growth inhibition at 1 mg/mL after 24 hrs by agar-disk diffusion technique; type: functional, organism-based; outline: as §2
Proteus mirabilis = assay: Antibacterial activity against Proteus mirabilis 1751 assessed as growth inhibition at 1 mg/mL after 24 hrs by agar-disk diffusion technique; type: functional, organism-based; outline: as §2
Morganella morganii = assay: Antibacterial activity against Morganella morganii 2810 assessed as growth inhibition at 1 mg/mL after 24 hrs by agar-disk diffusion technique; type: functional, organism-based; outline: as §2
Citrobacter koseri = assay: Antibacterial activity against Citrobacter koseri 1742 assessed as growth inhibition at 1 mg/mL after 24 hrs by agar-disk diffusion technique; type: functional, organism-based; outline: as §2
Enterobacter cloacae = assay: Antibacterial activity against Enterobacter cloacae 1845 assessed as growth inhibition at 1 mg/mL after 24 hrs by agar-disk diffusion technique; type: functional, organism-based; outline: as §2
Staphylococcus aureus = assay: Antibacterial activity against Staphylococcus aureus assessed as growth inhibition at 1 mg/mL after 24 hrs by agar-disk diffusion technique; type: functional, organism-based; outline: as §2
Staphylococcus hominis = assay: Antibacterial activity against Staphylococcus hominis 1813 assessed as growth inhibition at 1 mg/mL after 24 hrs by agar-disk diffusion technique; type: functional, organism-based; outline: as §2
[18] = system: Mycobacterium tuberculosis; assay: Antimycobacterial activity against Mycobacterium tuberculosis after 8 days by micro plate Alamar Blue assay; type: functional; settings: 192 h
Outline: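 Clinical M. tuberculosis strain grown in Middlebrook 7H9 broth. Compounds were dissolved in DMSO and serially diluted twofold on the plate, final 25 to 0.012 µg/mL. Plates were sealed and held 8 days at 37 °C. Alamar Blue with 10% Tween 80 (1:1) was then added for another 24 h at 37 °C. MIC was the lowest concentration preventing the blue-to-pink change.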

[19] = system: Radical scavenging activity; assay: Antioxidant activity assessed as DPPH radical scavenging activity at 0.1 mg/mL after 30 mins under dark conditions by spectrophotometric analysis relative to control; type: functional
Outline: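 Compounds dissolved in methanol at 0.1 mg/mL; 0.2 mL mixed with 1.8 mL of 2 × 10^-4 M DPPH in methanol and kept in the dark 30 min. Absorbance read at 517 nm. The blank was DPPH plus methanol. TAC (%) = (Abs initial − Abs 30 min)/Abs initial × 100.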

HCT-8 [20] = assay: Cell cycle arrest in human HCT8 cells assessed as accumulation at G2/M phase at 25 ug/mL after 24 hrs by propidium iodide staining-based flow cytometric analysis (reference value: 13.83%); type: ADME; settings: hct-8, 24 h
HCT-8 [21] = assay: Cell cycle arrest in human HCT8 cells assessed as accumulation at S phase at 25 ug/mL after 24 hrs by propidium iodide staining-based flow cytometric analysis (reference value: 39.43%); type: ADME; settings: hct-8, 24 h
HCT-8 [22] = assay: Cell cycle arrest in human HCT8 cells assessed as accumulation at G0/G1 phase at 25 ug/mL after 24 hrs by propidium iodide staining-based flow cytometric analysis (reference value: 46.43%); type: ADME; settings: hct-8, 24 h
[23] = Induction of apoptosis in human HCT8 cells assessed as viable cells at 50 ug/mL after 24 hrs by Annexin V-FITC and propidium iodide staining-based flow cytometric analysis (reference value: 87.7%); type: cell-based, HCT-8; settings: read-out: Activity
HCT-8 [24] = assay: Induction of apoptosis in human HCT8 cells assessed as early apoptotic cells at 50 ug/mL after 24 hrs by Annexin V-FITC and propidium iodide staining-based flow cytometric analysis (reference value: 1.57%); type: cell-based; settings: hct-8, 24 h
HCT-8 [25] = assay: Induction of apoptosis in human HCT8 cells assessed as late apoptotic cells at 50 ug/mL after 24 hrs by Annexin V-FITC and propidium iodide staining-based flow cytometric analysis (reference value: 2.97%); type: cell-based; settings: hct-8, 24 h
HCT-8 [26] = assay: Cytotoxicity against human HCT8 cells at 50 ug/mL after 24 hrs by trypan blue exclusion assay; type: cell-based; settings: hct-8, 24 h; outline: as §1
HCT-8 [27] = assay: Induction of apoptosis in human HCT8 cells assessed as necrotic cells at 50 ug/mL after 24 hrs by Annexin V-FITC and propidium iodide staining-based flow cytometric analysis (reference value: 7.73%); type: cell-based; settings: hct-8, 24 h
HCT-8 [28] = assay: Decrease in NAT1 gene expression in human HCT8 cells at 25 ug/mL after 24 hrs by RT-PCR analysis; type: ADME, cell-based; settings: hct-8, 24 h
HCT-8 [29] = assay: Decrease in NAT2 gene expression in human HCT8 cells at 25 ug/mL after 24 hrs by RT-PCR analysis; type: ADME, cell-based; settings: hct-8, 24 h

Structure (SMILES)	growth inhibition (GI) (Acinetobacter baumannii [9])	growth inhibition (GI) (Acinetobacter baumannii [11])	growth inhibition (GI) (Acinetobacter baumannii [12])	growth inhibition (GI) (Acinetobacter baumannii [13])	growth inhibition (GI) (Acinetobacter baumannii [14])	growth inhibition (GI) (Pseudomonas putida)	growth inhibition (GI) (Pseudomonas aeruginosa [16])	growth inhibition (GI) (Pseudomonas aeruginosa [17])	growth inhibition (GI) (Klebsiella pneumoniae)	growth inhibition (GI) (Escherichia coli)	growth inhibition (GI) (Proteus mirabilis)	growth inhibition (GI) (Morganella morganii)	growth inhibition (GI) (Citrobacter koseri)	growth inhibition (GI) (Enterobacter cloacae)	growth inhibition (GI) (Staphylococcus aureus)	growth inhibition (GI) (Staphylococcus hominis)	TAC [19] [%]	Activity (HCT-8 [20]) [%]	Activity (HCT-8 [21]) [%]	Activity (HCT-8 [22]) [%]	other results
NC(S)(/C=C/c1ccc(Cl)cc1)NNC(=O)c1ccncc1 (stereo unspecified)	Active	Active	Active	Active	Active	Active	Active	Active	Active	Active	Active	Active	Active	Active	Active	Active	25.7				Activity (HCT-8 [1]): Toxic; Activity (HCT-8 [2]): 15.59%; Activity (HCT-8 [3]): 29.41%; Activity (HCT-8 [4]): 52.35%; viability at 24 h, 25 ug/mL [5]: 55.4%; Activity (HCT-8 [6]): 1.63%; Activity (HCT-8 [7]): 19.3%; Activity (HCT-8 [8]): 23.7%; growth inhibition (GI) (Acinetobacter baumannii [10]): Active; growth inhibition (GI) (Enterococcus faecalis): Active; growth inhibition (GI) (Pseudomonas aeruginosa [15]): Active; MIC [18]: 6.25 µg/mL (≈ 18.7 µM)
NC(=S)/C=C/c1ccccc1		Active	Active		Active	Active	Active		Active	Active	Active		Active	Active	Active	Active	35.7	27.82	43.45	33.09	viability at 24 h, 50 ug/mL [23]: 28.3%; Activity (HCT-8 [24]): 12.9%; Activity (HCT-8 [25]): 36%; Activity (HCT-8 [26]): Toxic; Activity (HCT-8 [27]): 22.9%; Activity (HCT-8 [28]): Toxic
NC(=S)/C=C/c1ccc(Cl)cc1	inactive	Active	Active	inactive		Active		inactive	inactive		inactive	inactive			Active		15.7	13.01	56.31	31.35	viability at 24 h, 50 ug/mL [23]: 18.7%; Activity (HCT-8 [24]): 22.7%; Activity (HCT-8 [25]): 33.7%; Activity (HCT-8 [26]): Toxic; Activity (HCT-8 [27]): 24.9%; Activity (HCT-8 [29]): Toxic
